Assay results published in ChEMBL document CHEMBL4828740, “Discovery of Quinoxaline-Based P1-P3 Macrocyclic NS3/4A Protease Inhibitors with Potent Activity against Drug-Resistant Hepatitis C Virus Variants” (J Med Chem, 2021).

Legend:
[1] = target: T1, Hepatitis C virus serine protease, NS3/NS4A (Hepatitis C virus, UniProt A3EZI9+D2K2A8); experiment: Inhibition of HCV GT-1a NS3/4a protease using Ac-DE-D(Edans)-EE-Abu-c-[COO]-AS-K(Dabcy1)-NH2 preincubated for 1 hr followed by substrate addition; type: protein complex, Hepatitis C virus subtype 1a
[2] = Clearance in Sprague-Dawley rat at 5 mg/kg, iv measured after 0.25 to 24 hrs by LC-MS/MS analysis; type: ADME, organism-based; conditions: in vivo, time 0.25-24 hrs
[3] = target: T1, Hepatitis C virus serine protease, NS3/NS4A; experiment: Inhibition of HCV GT-3a NS3/4a protease using Ac-DE-D(Edans)-EE-Abu-c-[COO]-AS-K(Dabcy1)-NH2 preincubated for 1 hr followed by substrate addition; type: protein-complex assay, Hepatitis C virus subtype 3a
[4] = Half life in Sprague-Dawley rat at 10 mg/kg, po measured after 0.25 to 24 hrs by LC-MS/MS analysis; type: ADME, organism-based; conditions: in vivo, time 0.25-24 hrs
[5] = Volume of distribution at steady state in Sprague-Dawley rat at 5 mg/kg, iv measured after 0.25 to 24 hrs by LC-MS/MS analysis; type: ADME, organism-based; conditions: in vivo, time 0.25-24 hrs, read-out: Vdss
Hepatitis C virus [6] = experiment: Antiviral activity against HCV genotype 1b harboring D168A mutant infected in human Huh7 cells incubated for 96 hrs by luciferase assay; type: functional, organism-based, Hepacivirus hominis; conditions: subtype 1b, Huh-7, 96 h
How it was run: (§1)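 Con1 (GT-1b) luciferase reporter replicon carrying the H77 (GT-1a) NS3 protease region, with the mutation introduced by megaprimer site-directed mutagenesis. Cured Huh7 cells were grown in DMEM with 10% heat-inactivated FBS and 0.1 mM non-essential amino acids, electroporated with replicon RNA transcripts, and kept with serially diluted inhibitor. EC50 was taken directly from the inhibition curves.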

[7] = Cmax in Sprague-Dawley rat at 10 mg/kg, po measured after 0.25 to 24 hrs by LC-MS/MS analysis; type: ADME, organism-based; set-up: route oral, time 0.25-24 hrs, dose 10 mg/kg; conditions: in vivo
Hepatitis C virus [8] = experiment: Antiviral activity against HCV genotype 1b harboring A156T mutant infected in human Huh7 cells incubated for 96 hrs by luciferase assay; type: functional, organism-based, Hepacivirus hominis; conditions: subtype 1b, Huh-7, 96 h; how it was run: as §1
Hepatitis C virus [9] = experiment: Antiviral activity against HCV genotype 3a infected in human Huh7.5 cells incubated for 72 hrs by luciferase assay; type: functional, organism-based, Hepacivirus hominis; conditions: subtype 3a, Huh7.5, 72 h
How it was run: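 Huh7.5 cells stably harboring the GT-3a replicon S52/SG-Feo SHI, seeded at 8,000 cells/well. Cells lysed in 1X Passive Lysis Buffer and luciferase activity measured. EC50 taken from drug inhibition curves.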

[10] = Oral bioavailability in Sprague-Dawley rat at 10 mg/kg measured after 0.25 to 24 hrs by LC-MS/MS analysis; type: ADME, organism-based; conditions: in vivo, time 0.25-24 hrs
[11] = Tmax in Sprague-Dawley rat at 10 mg/kg, po measured after 0.25 to 24 hrs by LC-MS/MS analysis; type: ADME, organism-based; conditions: in vivo, time 0.25-24 hrs
[12] = AUC(0 to 24 hrs) in Sprague-Dawley rat at 5 mg/kg, iv measured after 0.25 to 24 hrs by LC-MS/MS analysis; type: ADME, organism-based; set-up: route intravenous, dose 5 mg/kg, time 0.25-24 hrs; conditions: in vivo
Hepatitis C virus [13] = experiment: Antiviral activity against HCV genotype 1b infected in human Huh7 cells incubated for 96 hrs by luciferase assay; type: functional, organism-based, Hepacivirus hominis; conditions: Huh-7, 96 h
How it was run: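 Con1 (GT-1b) luciferase reporter replicon carrying the H77 (GT-1a) NS3 protease region, either WT or with A156T or D168A introduced by megaprimer mutagenesis. Cured Huh7 cells grown in DMEM with 10% heat-inactivated FBS and 0.1 mM non-essential amino acids. Cells electroporated with replicon RNA and kept with serially diluted inhibitor.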

[14] = Half life in Sprague-Dawley rat at 5 mg/kg, iv measured after 0.25 to 24 hrs by LC-MS/MS analysis; type: ADME, organism-based; conditions: in vivo, time 0.25-24 hrs

Molecule COc1ccc2nc(C)c(O[C@@H]3C[C@H]4C(=O)N[C@]5(C(=O)NS(=O)(=O)C6(C)CC6)C[C@H]5/C=C/CCCCC[C@H](NC(=O)OC(C)(C)C)C(=O)N4C3)nc2c1 has a Ki [1] of 3.6 nM, a clearance [2] of 51 mL/min/kg and a Ki [3] of 119 nM. For the same molecule, the half-life [4] was 3 h, the Vd [5] was 3.5 L/kg and the EC50 (Hepatitis C virus [6]) was 2.2 nM. For the same molecule, the Cmax [7] was 180 nM, the EC50 (Hepatitis C virus [8]) was 2.1 nM and the EC50 (Hepatitis C virus [9]) was 300 nM. It also gave a bioavailability [10] of 10%, a Tmax [11] of 1.4 h and an AUC(0-t) [12] of 2.2 µM·h. For the same molecule, the EC50 (Hepatitis C virus [13]) was 0.6 nM and the half-life [14] was 5.2 h.
